Molecules are shown by their SMILES. The source made the active and inactive calls. No cut-off for these calls is given here.

T1 sequence (P11309 whole entry, looked up): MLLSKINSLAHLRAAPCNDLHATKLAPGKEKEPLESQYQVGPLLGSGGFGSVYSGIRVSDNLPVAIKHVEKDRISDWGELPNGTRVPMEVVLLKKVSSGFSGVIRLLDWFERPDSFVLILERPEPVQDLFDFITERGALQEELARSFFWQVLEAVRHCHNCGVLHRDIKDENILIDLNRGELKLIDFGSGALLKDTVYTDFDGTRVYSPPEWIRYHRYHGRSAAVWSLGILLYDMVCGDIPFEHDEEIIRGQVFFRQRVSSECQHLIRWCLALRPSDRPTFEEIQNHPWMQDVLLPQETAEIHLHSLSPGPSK
T1 sequence (P32455 whole entry, looked up): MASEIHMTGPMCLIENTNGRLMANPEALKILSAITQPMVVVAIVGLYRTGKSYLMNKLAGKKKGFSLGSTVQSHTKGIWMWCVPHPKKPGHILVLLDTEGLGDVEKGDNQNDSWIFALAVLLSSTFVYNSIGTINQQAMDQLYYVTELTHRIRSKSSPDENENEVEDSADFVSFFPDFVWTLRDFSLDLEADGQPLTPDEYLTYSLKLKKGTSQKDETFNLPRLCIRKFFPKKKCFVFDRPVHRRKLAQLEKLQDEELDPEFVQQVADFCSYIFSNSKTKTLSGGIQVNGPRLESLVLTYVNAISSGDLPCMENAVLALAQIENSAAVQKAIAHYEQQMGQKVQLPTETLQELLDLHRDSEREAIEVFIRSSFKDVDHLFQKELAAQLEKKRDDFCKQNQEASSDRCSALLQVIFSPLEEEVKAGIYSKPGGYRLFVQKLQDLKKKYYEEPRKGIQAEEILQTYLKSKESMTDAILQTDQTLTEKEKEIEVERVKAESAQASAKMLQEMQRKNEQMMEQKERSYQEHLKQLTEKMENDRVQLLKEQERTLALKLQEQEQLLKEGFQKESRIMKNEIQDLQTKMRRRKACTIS

One assay has as its target T1, Interferon-induced guanylate-binding protein 1/Serine/threonine-protein kinase pim-1 (Homo sapiens) (UniProt P11309+P32455). As to the kind of experiment: Inhibition of GBP1 (unknown origin)-PIM1 (unknown origin) interaction at 100 nM by SPR analysis. Format: protein assay.
Conditions: not given
Put shortly:
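Recombinant PIM1 amine-coupled (50 μg/mL in acetate pH 5.5, ~2000 RU) on an EDC/S-NHS-activated GLM chip; blank acetate-treated channel as reference. Compound co-injected with GBP1 280 nM in TBST, 30 μL/min for 120 s, 15 min dissociation. Carbonic anhydrase 280 nM was the negative control. % inhibition = RU with compound over RU with GBP1 alone; runs done at least three times.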
One may read the inhibition as the change of the read-out against control, counted positive when it falls. Take `COc1cc2c(cc1OC)N(CCO)C1=C(C(=O)OC1)C2c1cccc(Br)c1` (configuration not stated): the inhibition worked out at 10%.
Still for that read-out and setting: to `O=C1OCC2=C1C(c1ccc(Cl)c(Cl)c1)c1cc3c(cc1N2CCO)CCC3` (configuration not stated) belongs “inactive”; to `COc1ccc(C2C3=C(COC3=O)N(CCO)c3cc4c(cc32)OCCO4)cc1` (configuration not stated), “inactive”; to `CCc1ccc2c(c1)N(CCO)C1=C(C(=O)OC1)C2c1ccccc1` (configuration not stated), “inactive”.
Still for that read-out and setting: to `COc1cc(C2C3=C(COC3=O)N(CCO)c3cc4c(cc32)CCC4)cc(OC)c1OC` (configuration not stated) belongs “inactive”.
Same read-out and setting: to `COc1ccc(C2C3=C(COC3=O)N(CCO)c3cc(OC)c(OC)cc32)cc1OC` (configuration not stated) belongs 10%.
`COc1ccc2c(c1)N(CCO)C1=C(C(=O)OC1)C2c1cccc(Br)c1` (configuration not stated) yielded an inhibition of 10%.
The same measure, in the same setting: the figure for `COc1ccc2c(c1)N(CCO)C1=C(C(=O)OC1)C2c1ccccc1` (configuration not stated) is 65%; for `COc1ccc(C2C3=C(COC3=O)N(CCO)c3cc(OC)ccc32)cc1` (configuration not stated) it is 10%; for `COc1cc2c(cc1OC)N(CCO)C1=C(C(=O)OC1)C2c1cccc(Cl)c1` (configuration not stated) it is 10%.
Same read-out and setting: the entry for `COc1cc(C2C3=C(COC3=O)N(CCO)c3cc4c(cc32)OCCO4)cc(OC)c1O` (configuration not stated) is “inactive”; for `COc1cc(C2C3=C(COC3=O)N(CCO)c3cc4c(cc32)OCCO4)cc(OC)c1OC` (configuration not stated) it is “inactive”; for `O=C1OCC2=C1C(c1ccccc1)c1cc3c(cc1N2CCO)OCO3` (configuration not stated) it is “inactive”.
Same read-out and setting: the entry for `COc1ccc(C2C3=C(COC3=O)N(CCO)c3cc(OC)c(OC)cc32)cc1` (configuration not stated) is “inactive”.
On to `COc1cccc(C2C3=C(COC3=O)N(CCO)c3cc4c(cc32)OCCO4)c1` (configuration not stated), for which the inhibition entry was “inactive”.
Turning to `COc1cccc(C2C3=C(COC3=O)N(CCO)c3cc4c(cc32)OCO4)c1` (configuration not stated), the inhibition entry is “inactive”.
On the same count and under the same terms, the entry for `O=C1OCC2=C1C(c1cccc(Cl)c1)c1cc3c(cc1N2CCO)OCCO3` (configuration not stated) is “inactive”; for `COc1cccc(C2C3=C(COC3=O)N(CCO)c3cc(OC)ccc32)c1` (configuration not stated) it is 10%.
For `COc1cc(C2C3=C(COC3=O)N(CCO)c3cc4c(cc32)CCC4)cc(OC)c1O` (configuration not stated), the inhibition result was “inactive”.
Take `COc1ccc(C2C3=C(COC3=O)N(CCO)c3cc4c(cc32)CCC4)cc1OC` (configuration not stated): the inhibition result was “inactive”.
On to `COc1cc2c(cc1OC)N(CCO)C1=C(C(=O)OC1)C2c1cc(OC)c(OC)c(OC)c1` (configuration not stated), for which the inhibition was 10%.
Take `COc1ccc2c(c1)N(CCO)C1=C(C(=O)OC1)C2c1ccc(OC)c(OC)c1` (configuration not stated): the inhibition result was “inactive”.
As to `COc1ccc(C2C3=C(COC3=O)N(CCO)c3cc4c(cc32)OCO4)cc1` (configuration not stated), the inhibition entry is “inactive”.
In the case of `O=C1OCC2=C1C(c1cccc(Cl)c1)c1cc3c(cc1N2CCO)OCO3` (configuration not stated), the inhibition entry was “inactive”.
For the molecule `COc1cc2c(cc1OC)N(CCO)C1=C(C(=O)OC1)C2c1ccc(Cl)c(Cl)c1` (configuration not stated), the inhibition result is “inactive”.
Molecule `COc1cccc(C2C3=C(COC3=O)N(CCO)c3cc(OC)c(OC)cc32)c1` (configuration not stated) registered an inhibition of 10%.
For the molecule `COc1cc(C2C3=C(COC3=O)N(CCO)c3cc4c(cc32)OCO4)cc(OC)c1O` (configuration not stated), the inhibition entry is “inactive”.
`O=C1OCC2=C1C(c1ccccc1)c1cc3c(cc1N2CCO)OCCO3` (configuration not stated): the inhibition result is “inactive”.
With `CCc1ccc2c(c1)N(CCO)C1=C(C(=O)OC1)C2c1cc(OC)c(OC)c(OC)c1` (configuration not stated), the inhibition entry was “inactive”.
On to `COc1cccc(C2C3=C(COC3=O)N(CCO)c3cc4c(cc32)CCC4)c1` (configuration not stated), for which the inhibition result is “inactive”.
Regarding `O=C1OCC2=C1C(c1ccccc1)c1cc3c(cc1N2CCO)CCC3` (configuration not stated), the inhibition result is “inactive”.
Consider `O=C1OCC2=C1C(c1cccc(Br)c1)c1cc3c(cc1N2CCO)CCC3` (configuration not stated), for which the inhibition entry is “inactive”.
Still for that read-out and setting: the entry for `O=C1OCC2=C1C(c1cccc(Cl)c1)c1cc3c(cc1N2CCO)CCC3` (configuration not stated) is “inactive”.
Still for that read-out and setting: to `CCc1ccc2c(c1)N(CCO)C1=C(C(=O)OC1)C2c1ccc(Cl)c(Cl)c1` (configuration not stated) belongs “inactive”; to `O=C1OCC2=C1C(c1ccc(Cl)c(Cl)c1)c1cc3c(cc1N2CCO)OCCO3` (configuration not stated), “inactive”.
Turning to `CCc1ccc2c(c1)N(CCO)C1=C(C(=O)OC1)C2c1cccc(Br)c1` (configuration not stated), the inhibition entry was “inactive”.
`COc1ccc(C2C3=C(COC3=O)N(CCO)c3cc4c(cc32)OCO4)cc1OC` (configuration not stated): the inhibition entry is “inactive”.
Take `COc1ccc(C2C3=C(COC3=O)N(CCO)c3cc4c(cc32)CCC4)cc1` (configuration not stated): the inhibition result is “inactive”.
`COc1ccc2c(c1)N(CCO)C1=C(C(=O)OC1)C2c1cc(OC)c(OC)c(OC)c1` (configuration not stated) came in with an inhibition of 10%.
With `COc1ccc(C2C3=C(COC3=O)N(CCO)c3cc4c(cc32)OCCO4)cc1OC` (configuration not stated), the inhibition entry is “inactive”.
Turning to `O=C1OCC2=C1C(c1cccc(Br)c1)c1cc3c(cc1N2CCO)OCCO3` (configuration not stated), the inhibition entry is “inactive”.
As to `COc1cc(C2C3=C(COC3=O)N(CCO)c3cc4c(cc32)OCO4)cc(OC)c1OC` (configuration not stated), the inhibition entry is “inactive”.
In the case of `CCc1ccc2c(c1)N(CCO)C1=C(C(=O)OC1)C2c1cccc(Cl)c1` (configuration not stated), the inhibition was 10%.
The same measure, in the same setting: the entry for `COc1cc2c(cc1OC)N(CCO)C1=C(C(=O)OC1)C2c1ccccc1` (configuration not stated) is “inactive”.

Another assay addresses T1, Interferon-induced guanylate-binding protein 1/Serine/threonine-protein kinase pim-1 (Homo sapiens). As to the kind of experiment: Inhibition of GBP1 (unknown origin)-PIM1 (unknown origin) interaction by SPR analysis. It counts as protein assay.
Conditions: not given
The method in brief:
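Recombinant PIM1 (50 μg/mL in acetate buffer pH 5.5) amine-coupled to GLM chip via EDC/S-NHS (~2000 RU); compound (0.1, 1, 10, 100 nM) co-injected with GBP1 280 nM in TBST, 30 μL/min, 120 s, 15 min dissociation; DMSO 0.2% v/v. CA 280 nM negative control. % inhibition = RU with compound over GBP1-alone maximum; runs at least three times.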
For orientation: Surface plasmon resonance follows binding to a sensor surface in real time, without labels.
Turning to `COc1ccc2c(c1)N(CCO)C1=C(C(=O)OC1)C2c1ccccc1` (configuration not stated), the inhibition entry was “Dose-dependent effect”.

Another assay shares this target. As to the kind of experiment: Inhibition of GBP1-PIM1 interaction in human SKOV3 cells at 100 nM after 3 hrs by co-immunoprecepitation method. Format: cell-based. To be noted: SK-OV-3. The method in brief: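 SKOV3 cells treated 3 h with compound; cells scraped, lysed, PIM1 immunoprecipitated (anti-IgG negative control); co-precipitated GBP1 detected by Western blot with anti-GBP1 (67 kD band, antibodies 1:200 in 5% milk–TBST). Bands quantified by densitometry; DMSO vehicle control.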
Take `COc1ccc2c(c1)N(CCO)C1=C(C(=O)OC1)C2c1ccccc1` (configuration not stated): the inhibition entry was “Active”.
On the same count and under the same terms, the entry for `COc1ccc2c(c1)N(CCO)C1=C(C(=O)OC1)C2c1cc(OC)c(OC)c(OC)c1` (configuration not stated) is “inactive”.

The values above are taken from ChEMBL document CHEMBL3352717, “Identification of the first inhibitor of the GBP1:PIM1 interaction. Implications for the development of a new class of anticancer agents against paclitaxel resistant cancer cells” (J Med Chem, 2014).
